ChEMBL document CHEMBL1125435, “Synthesis and biological activity of open-chain analogues of 5,6,7,8-tetrahydrofolic acid--potential antitumor agents” (J Med Chem, 1992)

Columns and labels:
[1] = tested on: MOLT-4; experiment: Compound was evaluated for inhibition of [3H]methotrexate uptake into MOLT-4 cells; type: functional, cell-based; settings: Homo sapiens
[2] = tested on: MCF7; experiment: In vitro inhibition of growth of MCF-7 human breast adenocarcinoma using 72 hours continuous exposure; type: functional, cell-based
Method in brief: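 ATCC MCF-7 cells grown in RPMI 1640 with 10 nM calcium leucovorin as folate source, 10% dialyzed fetal calf serum, penicillin, streptomycin and sodium pyruvate (110 μg/mL). Cells seeded at 15000/well, preincubated 24 h at 37 °C, then exposed 72 h (37 °C, 5% CO2), triplicate per concentration. Growth read by MTT reduction, formazan dissolved in DMSO, A570 (reference 750 nm), against a cell-number standard curve.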

[3] = tested on: MOLT-4; experiment: In vitro inhibitory activity against MOLT-4 T-cell leukemia cell AICAR transformylase; type: functional, cell-based, Homo sapiens; settings: for IC50: Homo sapiens, MOLT-4
[4] = target: GAR transformylase (Sus scrofa); experiment: In vitro inhibition of hog liver GAR transformylase with (6R)-10-formyl-FH4 as cofactor

SMILES | IC50 [1] [nM] | IC50 [2] [nM] | IC50 [3] [nM] | IC50 [4] [nM] | Inhibition [3] [%]
Cc1cc(C(=O)NC(CCC(=O)O)C(=O)O)ccc1NCCCc1c(N)nc(N)nc1O (stereo unspecified) | 1300 | 250 |  |  | 
COc1cc(C(=O)NC(CCC(=O)O)C(=O)O)ccc1NCCCc1c(N)nc(N)nc1O (stereo unspecified) | 1000 | 5000 |  |  | 
Nc1nc(N)c(CCCCc2ccc(C(=O)N[C@@H](CCC(=O)O)C(=O)O)cc2)c(=O)[nH]1 [DIDEAZAACYCLOTETRAHYDROFOLIC ACID] | 900 | 61 |  |  | 
Nc1nc(N)c(CCCSc2ccc(C(=O)NC(CCC(=O)O)C(=O)O)cc2)c(O)n1 (stereo unspecified) | 800 | 23 | 25800 |  | 
Nc1nnc(C2CCN(c3ccc(C(=O)NC(CCC(=O)O)C(=O)O)cc3)C2=O)c(O)n1 (stereo unspecified) | > 100000 | > 100000 |  |  | 
Nc1nc(N)c(CCCNc2ccc(C(=O)NC(CCC(=O)O)C(=O)O)c(Cl)c2)c(O)n1 (stereo unspecified) | 700 | 115 | 182000 |  | 
Nc1nc(O)c2c(n1)NCC(CCc1ccc(C(=O)NC(CCC(=O)O)C(=O)O)cc1)C2 (stereo unspecified) | 1500 | 18 |  |  | 
Nc1nc(N)c(CCCNc2ccc(C(=O)NC(CCC(=O)O)C(=O)O)c(F)c2)c(O)n1 (stereo unspecified) | 700 | 33 | 79300 |  | 

Continued, in another order:

IC50 [1] [nM] | IC50 [2] [nM] | IC50 [3] [nM] | IC50 [4] [nM] | SMILES | Inhibition [3] [%]
1200 |  |  | 3000 | Nc1nc(N)c(CCCNc2ccc(C(=O)N[C@@H](CCC(=O)O)C(=O)O)cc2)c(O)n1 | 
1500 | 5000 |  |  | Nc1nc(N)c(CCCCNc2ccc(C(=O)NC(CCC(=O)O)C(=O)O)cc2)c(O)n1 (stereo unspecified) | 
2000 | > 50000 |  |  | Nc1ncnc(O)c1CCCNc1ccc(C(=O)NC(CCC(=O)O)C(=O)O)cc1 (stereo unspecified) | 26
1100 | 85 |  |  | Nc1nc(N)c(CCCOc2ccc(C(=O)NC(CCC(=O)O)C(=O)O)cc2)c(O)n1 (stereo unspecified) | 
1000 | 63 | 133000 |  | Nc1nc(N)c(CCCNc2ccc(C(=O)NC(CCC(=O)O)C(=O)O)cc2F)c(O)n1 (stereo unspecified) | 
